Compound activity deposited in PubChem by several laboratories.
GalR3 antag – antagonists of human GalR3; O60755; HEK293 GalR3-CNG cAMP membrane potential fluorescence; galR3 body fused to GalR1 C-terminus; inhibition, % at 3 µM; 0.44% of 360,000 active;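 active means inhibition above the screen-wide average plus 3 SD, cut at about 13% in these data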;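 further: forskolin and galanin both at EC90 stimulate the cells; cAMP rise reported by CNG channel membrane potential dye signal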
697 NFkB inh – lowers PMA/ionomycin-induced NF-kB signal in 697 B cells; inhibition, % at 4 µM; AID 435022; 697 B-cell NF-kB luciferase reporter, 16 h; 0.33% of 330,000 active; in the data active means inhibition above about 35%
NR2E3 ag-1 – human photoreceptor-specific nuclear receptor agonism; CHO-S Gal4-NCOR/VP16-NR2E3 two-hybrid, luciferase; inhibition of corepressor binding, % at 3.98 µM; 0.35% of 360,000 active;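 active means inhibition above the mean of all tested compounds plus 3 SD, cut at about 70% in these data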;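 further: higher means lower luciferase signal from less NR2E3 corepressor binding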
Target sequence (Q9Y5X4 whole entry, looked up, the tested form may be a part): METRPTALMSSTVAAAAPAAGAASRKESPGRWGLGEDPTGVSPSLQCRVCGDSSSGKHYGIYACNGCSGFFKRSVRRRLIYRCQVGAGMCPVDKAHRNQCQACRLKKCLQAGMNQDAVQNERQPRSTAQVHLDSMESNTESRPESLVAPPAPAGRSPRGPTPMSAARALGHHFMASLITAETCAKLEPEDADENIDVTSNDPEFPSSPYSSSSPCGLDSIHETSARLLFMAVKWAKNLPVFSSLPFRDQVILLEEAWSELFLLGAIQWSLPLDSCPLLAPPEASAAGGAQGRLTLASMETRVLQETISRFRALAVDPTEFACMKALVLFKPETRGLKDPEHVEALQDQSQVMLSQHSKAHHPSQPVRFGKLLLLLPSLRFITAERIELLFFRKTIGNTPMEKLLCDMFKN
Jurkat NFkB inh – inhibitors of the PMA/ionomycin-induced NF-kB reporter in Jurkat cells; PMA/ionomycin-induced NF-kB luciferase reporter, luminescence; 0.53% of 330,000 active; inhibition, % at 4 µM; in the data active means inhibition above about 50%
NR2E3 ag-2 – activates human photoreceptor nuclear receptor NR2E3; AID 2300; inhibition of corepressor binding, % at 4.78 µM; 0.12% of 320,000 active; GST-NR2E3/biotin-RetCOR TR-FRET, 1536-well; Q9Y5X4;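 active means percent inhibition above the cutoff of mean plus 3 SD of all tested compounds, set per screening campaign, cut at about 20% in these data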
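Test system – NR2E3–RetCOR corepressor complex · Quantity – NR2E3 fusion 1.35 nM · Buffer or medium – Tris pH 7.5 · Incubation – Compound–protein incubation for 5 h at 4 °C · Technique – TR-FRET, Eu(K)-anti-GST donor, streptavidin-D2 acceptor, ex 340, em 617/671 nm · Evaluation – percent inhibition of 671/617 nm emission ratio versus biotin and DMSO controls · Plate – 1536-well format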
Gli-Sufu antag – antagonists of Gli-Sufu signaling. inhibition, % at 5 µM. 0.74% of 340,000 active. Sufu-KO-LIGHT fibroblasts, Gli luciferase reporter luminescence. AID 588413;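 active means inhibition above about 55%, limit read from the data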
Jurkat NFkB conf – inhibitors of the PMA/ionomycin-induced NF-kB reporter in Jurkat cells, retest; shares compounds with Jurkat NFkB inh; Jurkat NF-kB luciferase, 16 h; inhibition, % at 4 µM; 27% of 2,700 active; AID 435020;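 active means inhibition reaching about 45% at 4 µM in either replicate, limit read from the data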
697 NFkB conf – inhibitors of the PMA/ionomycin-induced NF-kB reporter in 697 B cells, retest | shares compounds with 697 NFkB inh | 697 B-cell NF-kB luciferase, 16 h | inhibition, % at 4 µM | 35% of 2,000 active | AID 449746; in the data active means inhibition mostly above about 28%, no sharp cut-off; inactive means mostly below about 22%
Numbers stand for hits; - = inactive; . = no result given. The list is not random: actives were taken first. Their share in the collection is about 1.8%.

SMILES	GalR3 antag	697 NFkB inh	NR2E3 ag-1	Jurkat NFkB inh	NR2E3 ag-2	Gli-Sufu antag	Jurkat NFkB conf	697 NFkB conf
Cc1nc2ccccn2c1C(=O)/C=C/c1cccc([N+](=O)[O-])c1	-	39.8	-	50.8	-	-	-	40.6
COc1ccc(-c2ccc3sc4ccccc4c(=O)c3c2)cn1	-	-	-	-	-	-	-	-
COc1ccc(-c2cc3cc4c(cc3cn2)OCO4)cc1	-	-	-	-	.	-	.	-
Fc1ccccc1N=C1NN=C(c2ccccc2)CS1	-	-	-	-	-	-	-	.
COc1ccc(N=Cc2sc(O)c3ccccc23)cc1	-	-	-	-	-	-	-	-
O=c1oc2ccccc2cc1-c1nc2c(s1)CCCC2	-	-	-	-	-	-	-	-
CCCN(CCC)c1ncnc2c1cnn2-c1ccc(OC)cc1	-	-	-	-	-	-	-	-
Brc1ccc(-c2cn3ccccc3n2)cc1	-	-	-	-	-	-	-	-
CCc1ccc(-c2cnc3ccccc3n2)cc1NC(=O)CNC(=O)c1ccccc1	-	-	-	-	-	-	-	-
O=C(Nc1cccc(Cl)c1)NN(c1ccccc1)C1CCS(=O)(=O)C1 (configuration not stated)	-	.	.	.	.	.	.	.
CCCCc1ccc(-c2ccc(Br)cc2O)nc1	-	-	-	-	-	-	-	-
C#CCNC(=O)c1cc2cccnc2nc1N	-	.	.	.	.	.	.	.
Cc1cc(C)nc(Nc2nc(-c3ccccc3)cs2)n1	-	-	-	-	-	-	-	-
c1ccc(-c2noc(-c3ccc4ccccc4c3)n2)cc1	-	-	-	-	-	-	.	-
O=C(Nc1ccc(Nc2cccnc2)cc1)c1c[nH]c2ccccc12	-	.	.	.	.	.	.	.
N#CCCCC#Cc1ccc2c(c1)COc1c3ccccc3nn1-2	-	-	-	-	-	-	-	-
CCN=c1scc(-c2ccccc2)n1/N=C/c1ccccn1	.	-	-	-	-	-	-	-
Cc1ccc(C(=O)NC2CCC(C)CC2)s1 (configuration not stated)	-	-	-	-	-	-	-	.
COc1cccc(NC(=O)Nc2cccc(C(=O)O)c2)c1	-	56.7	-	70.1	-	-	50.0	58.0
O=C(Nc1ccc(SC(F)(F)F)cc1)c1ccccn1	-	-	-	-	-	-	-	-
COc1ccc(-c2nc(-c3ccc(Br)cc3)no2)c(OC)c1	-	-	-	-	-	-	-	.
C/C(=N\Nc1cccc2cccnc12)c1ccccn1	-	-	-	-	-	-	-	-
CCOC(=O)c1sc2nc3c(cc2c1N)COC(C)(CC)C3 (configuration not stated)	-	-	-	-	-	-	-	.
O=C(Nc1nc2cc3c(cc2s1)OCO3)C1CC1	-	-	-	-	-	-	.	.
c1ccc(CNc2ccc3ccccc3n2)nc1	-	-	-	-	-	-	.	-
SMILES	GalR3 antag	697 NFkB inh	NR2E3 ag-1	Jurkat NFkB inh	NR2E3 ag-2	Gli-Sufu antag	Jurkat NFkB conf	697 NFkB conf
COc1ccccc1N1CCN(c2ccc3ccccc3n2)CC1	-	-	-	-	-	-	-	-
Cc1ccc(C2=NN(S(C)(=O)=O)C(c3ccc4c(c3)OCO4)C2)cc1 (configuration not stated)	-	-	-	-	-	-	-	-
COc1ccc(Nc2cc(C)nc3ccc(OC)cc23)cc1	-	-	-	-	-	-	.	.
COc1ccc(Cl)cc1C(=O)Nc1nc2ccccc2[nH]1	-	-	-	-	-	-	.	-
O=C(O)c1ccc(N/N=C/c2cc3cc4c(cc3nc2Cl)OCCO4)cc1	-	-	-	-	-	-	.	-
COc1cc(NS(C)(=O)=O)ccc1Nc1c2ccccc2nc2ccccc12	-	-	-	72	-	74	82	-
CCOCCCNC(=O)c1ccc2c(c1)N=C(CC)c1cc(Br)ccc1S2	-	-	-	78.4	-	-	54.8	-
Cc1ccc(-c2cc(-c3ccccc3)no2)cc1	-	-	-	-	-	-	-	-
C=CCN=c1scc(-c2ccccc2)n1/N=C/c1ccccn1	-	-	-	-	-	-	-	-
Cc1cc(Cl)c(S(=O)(=O)N2CCCCCC2)cc1OCC(=O)NC1CCCCC1	-	75.0	-	65.4	-	-	71.2	69.5
COc1cccc(NC(=O)Nc2nc(-c3ccc(OC)c(OC)c3)cs2)c1	-	56.4	-	89.5	-	-	-	-
O=C(Nc1nc2ccccc2s1)c1ccccc1	-	-	-	-	-	-	-	-
O=C(c1cccs1)c1ccc(-c2cccs2)s1	-	-	-	-	-	-	-	-
COc1ccc(C(=O)NNC(=O)c2ccc3ccccc3c2)cc1	-	.	-	.	.	-	.	.
CCOC(=O)C1=CCN(S(=O)(=O)c2ccccc2F)C1c1ccc(Br)cc1 (configuration not stated)	-	.	.	.	.	.	.	.
CSc1nc(N)n2nc(-c3ccc(Cl)cc3)cc2n1	-	-	-	-	-	-	-	.
CCOC(=O)c1c(C)[nH]c(C(=O)Nc2ccc(C)c(Cl)c2)c1C	.	-	.	-	-	.	-	.
ClC1=C(Cl)C(Cl)=C(Cl)C1=C/C=C/c1ccccc1	-	-	-	55.2	-	79.2	-	-
CC(C)(C)C1C/C(=C/c2ccccn2)C(=O)/C(=C/c2ccccn2)C1 (configuration not stated)	.	105.1	95.9	99.7	-	66.4	-	-
Cc1ccc(NC(=O)c2cc3ccccc3o2)nc1	-	-	-	-	-	-	-	.
Cc1ccc(Nc2nc(-c3cccnc3)cs2)cc1C	-	-	-	-	-	-	-	-
O=C(Nc1ccccc1)C(=O)c1c[nH]c2ccccc12	-	-	-	-	-	-	-	-
COc1ccc(CCNc2ccc(C(=O)O)cc2[N+](=O)[O-])cc1OC	-	-	-	-	-	-	.	.
COc1c2c(cc3oc(=O)c4c5ccc(O)cc5oc4c13)OC(C)(C)CC2	-	-	-	-	-	-	-	-
O=C(Oc1ccc2ccccc2c1Br)N1CCCCCC1	-	-	-	-	-	-	-	-
CC(C)(C)c1ccc2c(c1)C(=O)c1ccccc1C2=O	-	-	-	-	-	-	-	-
Cc1cc(C)c2nc(NC(=O)c3ccco3)sc2c1	-	-	-	-	-	-	.	-
